Screening results deposited in PubChem by The Scripps Research Institute Molecular Screening Center.
PLCg1 inh: PLC-gamma1 enzyme inhibitors, primary screen, biochemical, fluorescence, purified enzyme; 1-phosphatidylinositol 4,5-bisphosphate phosphodiesterase gamma-1 (Homo sapiens), P19174; fluorogenic substrate; inhibition, % at 12.2 µM; hit rate 0.84% among 370,000; AID 720700, 2013; in the data active means inhibition above about 9.5%
sPLA2-III inh: human group III sPLA2 inhibitors, primary screen, biochemical, QFRET, BODIPY PC-A2 liposome substrate | AID 743126, 2013 | inhibition, % at 12.2 µM | QFRET BODIPY PC-A2 liposome hydrolysis, fluorescence | hit rate 0.56% among 370,000 | Group 3 secretory phospholipase A2 (Homo sapiens), Q9NZ20;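 active means inhibition above mean plus 3 SD of compounds lying within the high and low control bounds, cut at about 19% in these data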
PLCb3 inh: human PLC-beta3 inhibitors, primary screen, biochemical, fluorescence; 1-phosphatidylinositol 4,5-bisphosphate phosphodiesterase beta-3 (Homo sapiens), Q01970; Purified PLC-beta3, fluorogenic substrate; inhibition, % at 12.2 µM; hit rate 0.18% among 370,000
ARFGAP1 inh: inhibitors of rat ARFGAP1 GAP activity, primary screen, biochemical, fluorescence polarization, GDP tracer | Arfgap1-stimulated ARF1 GTP hydrolysis, GDP FP detection | hit rate 0.26% among 360,000 | inhibition, % at 16.5 µM | ADP-ribosylation factor GTPase-activating protein 1 (Rattus norvegicus), Q62848;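 active means inhibition above a per-plate limit, mean inhibition of low control wells plus 3 SD, cut at about 25% in these data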
Target sequence (Q62848 1-136 limits assumed): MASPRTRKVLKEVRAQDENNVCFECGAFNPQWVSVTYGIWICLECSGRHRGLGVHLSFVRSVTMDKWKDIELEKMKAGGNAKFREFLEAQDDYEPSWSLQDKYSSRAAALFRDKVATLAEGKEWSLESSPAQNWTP
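material = rat Arfgap1 catalytic domain, aa 1-136 | also added = human ARF1(Δ1-17)-GTP substrate | compound dosing = one concentration, 16.5 µM, DMSO 1.26% | times = GTP hydrolysis reaction 2 h at 25 °C | measured by = FP, GDP Alexa 633 tracer displaced from anti-GDP antibody, 620/688 nm | evaluation = percent inhibition of Arfgap1-stimulated GTP hydrolysis | replication = single well per compound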
ASAP1 GAP inh: inhibitors of human ASAP1 ArfGAP activity, primary screen, biochemical, fluorescence polarization; ASAP1-stimulated ARF1 GTP hydrolysis, GDP FP detection; hit rate 0.19% among 360,000; inhibition, % at 16.5 µM; in the data active means inhibition above about 25%
Target sequence (Q9ULH1 325-724 limits assumed): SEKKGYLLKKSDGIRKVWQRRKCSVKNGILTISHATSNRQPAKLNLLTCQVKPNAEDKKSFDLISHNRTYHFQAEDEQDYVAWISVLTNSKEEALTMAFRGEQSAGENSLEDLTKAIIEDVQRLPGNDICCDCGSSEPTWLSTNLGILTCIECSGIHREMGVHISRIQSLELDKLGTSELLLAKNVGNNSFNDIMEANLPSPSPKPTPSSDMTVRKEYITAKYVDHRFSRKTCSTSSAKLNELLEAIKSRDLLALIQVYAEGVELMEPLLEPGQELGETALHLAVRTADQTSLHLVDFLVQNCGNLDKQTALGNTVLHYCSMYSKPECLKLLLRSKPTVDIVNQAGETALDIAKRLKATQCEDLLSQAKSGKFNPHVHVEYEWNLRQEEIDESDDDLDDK
PLCgamma1 ctr: PLC-gamma1 enzyme inhibitors, counter-screen for PLC-beta3 inhibitor project, biochemical, fluorescence; shares compounds with PLCg1 inh; purified PLC-gamma1, fluorogenic substrate; inhibition, % at 12.3 µM; hit rate 3.1% among 3,300; in the data active means inhibition above about 9.5%
PLCb3 confirm: PLC-beta3 inhibitor confirmation, biochemical, fluorescence, purified enzyme | shares compounds with PLCg1 inh | fluorogenic substrate fluorescence | inhibition, % at 12.3 µM | hit rate 1% among 3,300
Large screens that a line does not name were inactive (follow-up assays come after a bar, where shown). An excerpt weighted towards active compounds, which were near 1.9% of everything screened. Unless noted, no stated cut-off is given here; in the data, active means inhibition above about 11%; inactive means the rest.

O=C1c2[nH]nc(-c3ccccc3)c2C(c2cccc(C(F)(F)F)c2)N1c1ccccc1 (stereo not given)	none
Nc1nc(-c2ccco2)nn1C(=O)c1ccccc1	none
CC(C)C[C@@H]1COc2cc(Br)ccc2S(=O)(=O)N1Cc1cn(Cc2ccccc2)nn1	none (no result: ARFGAP1 inh, ASAP1 GAP inh)
CN1CCN(c2ccc3c(c2)Oc2ccccc2CN(Cc2cn(Cc4cccc(C(F)(F)F)c4)nn2)S3(=O)=O)CC1	none (no result: ARFGAP1 inh, ASAP1 GAP inh)
NC(=O)NC(=O)CSc1cccc(C(F)(F)F)c1	PLCg1 inh 9.5 | PLCgamma1 ctr inactive | PLCb3 confirm inactive
Cc1c([N+](=O)[O-])cnc(Sc2ccccc2)c1[N+](=O)[O-]	PLCg1 inh 11 | PLCgamma1 ctr 9.5 | PLCb3 confirm inactive
Cc1csc(NC(=O)CSc2nnc(-c3ccc(Cl)cc3)n2N)n1	PLCg1 inh 10.3 | PLCgamma1 ctr inactive | PLCb3 confirm inactive
CC(=O)c1ccc(NC(=O)NC2CCCCN(Cc3cccc(Cl)c3)C2=O)cc1 (stereo not given)	PLCg1 inh 11.3 (no result: ARFGAP1 inh, ASAP1 GAP inh) | PLCgamma1 ctr inactive | PLCb3 confirm inactive
COc1cc(CNn2c(C)n[nH]c2=S)cc(Br)c1OCC(=O)NC(C)(C)C	none
COc1ccc(OC)c(S(=O)(=O)NCC2CCN(C(=O)C(=O)c3cc4ccccc4o3)CC2)c1	none
COc1ccc(Br)cc1S(=O)(=O)N1CC(C)OC(C)C1 (stereo not given)	PLCb3 inh 11 | PLCgamma1 ctr inactive | PLCb3 confirm inactive
COc1ccccc1C(=O)NC(=S)Nc1ccccc1N1CCCC1	none
CCCCn1c(C(C)NC(=O)COC)nc2ccccc21 (stereo not given)	PLCg1 inh 10.1 | PLCgamma1 ctr inactive | PLCb3 confirm inactive
Cc1cc(OCc2nc(N)nc(N)c2-c2ccc(Cl)c(Cl)c2)ccc1[N+](=O)[O-]	PLCg1 inh 12.6 | PLCgamma1 ctr inactive | PLCb3 confirm inactive
N#Cc1ccc(CSc2ccccn2)c(Cl)c1	none
CCc1cccc(NC(=O)CN(c2ccc(OC)cc2)S(=O)(=O)c2c(C)n[nH]c2C)c1	PLCg1 inh 14, PLCb3 inh 11 | PLCgamma1 ctr 16 | PLCb3 confirm 13
CC(C)(C)N1C(=O)[C@H]2[C@@H](c3ccc(Br)cc3)N3C(=O)N(c4cccc(Cl)c4)C(=O)[C@@]3(Cc3ccccc3)[C@H]2C1=O	PLCg1 inh 10 | PLCgamma1 ctr inactive | PLCb3 confirm inactive
C=CCc1cc(Cl)ccc1OCCCNCCO	none
Cc1csc(NC(=O)CSc2nnc(-c3ccncc3)n2C)n1	none
Cc1ccccc1NC(=O)Cc1nc(COC(=O)c2cc([N+](=O)[O-])ccc2NCCO)cs1	PLCg1 inh 10 | PLCgamma1 ctr inactive | PLCb3 confirm inactive
O=C(O)c1ccccc1NS(=O)(=O)c1ccc(N/N=C/c2cccc(O)c2O)c([N+](=O)[O-])c1	PLCg1 inh 9.6 | PLCgamma1 ctr inactive | PLCb3 confirm inactive
COc1ccc(-n2c(=S)[nH]c3cc(C(=O)N(C)Cc4ccccc4)ccc3c2=O)cc1	PLCg1 inh 11.9 | PLCgamma1 ctr inactive | PLCb3 confirm inactive
O=C(O)c1ccc(Nc2nc(-c3ccccc3)cs2)cc1	none
CCCCOc1ccc(C(=O)NC2CCCCN(Cc3cccc(C(F)(F)F)c3)C2=O)cc1 (stereo not given)	PLCg1 inh 10.2 (no result: ARFGAP1 inh, ASAP1 GAP inh) | PLCgamma1 ctr inactive | PLCb3 confirm inactive
Cc1ccc(NC(=O)C2CCN(c3nnc(-n4cccc4)s3)CC2)cc1C	none (no result: ARFGAP1 inh, ASAP1 GAP inh)
C#CCn1c(S(=O)(=O)Cc2ccc(C)cc2)nc(-c2ccccc2)c1-c1ccccc1	PLCg1 inh 10 | PLCgamma1 ctr inactive | PLCb3 confirm inactive
O=C(COC(=O)c1c(F)cccc1Cl)NC1CCCCC1	none
CCOc1ccc(CN2CCN(c3ncnc4scc(-c5ccccc5)c34)CC2)cc1	PLCg1 inh 10.0 | PLCgamma1 ctr inactive | PLCb3 confirm inactive
CCN(CC)C(=O)CC[C@@H]1CC[C@]2(CCCN(S(=O)(=O)c3ccccc3)C2)O1	none (no result: ARFGAP1 inh, ASAP1 GAP inh)
O=C(NCCC1=CCCCC1)C(=O)NCC(c1ccco1)N1CCN(c2ccccc2)CC1 (stereo not given)	PLCg1 inh 13 | PLCgamma1 ctr inactive | PLCb3 confirm inactive
CCCCCCN1CCS(=O)(=O)N(Cc2ccc(C)cc2)C(C(=O)OC)C1 (stereo not given)	none (no result: ARFGAP1 inh, ASAP1 GAP inh)
Cc1ccccc1CN1CCCCC(NC(=O)c2ccccc2C)C1=O (stereo not given)	none (no result: ARFGAP1 inh, ASAP1 GAP inh)
CCCCCCn1c(=O)n2n(c1=O)C[C@]1(OC(=O)NC3CCCC3)CN(S(=O)(=O)c3ccc(C)cc3)C[C@]1(O)C2	PLCg1 inh 11 | PLCgamma1 ctr inactive | PLCb3 confirm inactive
Cc1[nH]n(-c2ccccc2)c(=O)c1CCOC(=O)c1cccc(C(F)(F)F)c1	PLCg1 inh 11 | PLCgamma1 ctr inactive | PLCb3 confirm inactive
Cc1nn(C)cc1CN(C)C(=O)CCc1nnc(CCC2CCCCC2)o1	PLCg1 inh 10.8 | PLCgamma1 ctr inactive | PLCb3 confirm inactive
O=C(O)c1cc([N+](=O)[O-])ccc1-c1ccc([N+](=O)[O-])cc1C(=O)O	PLCg1 inh 20.1, PLCb3 inh 12.4 | PLCgamma1 ctr inactive | PLCb3 confirm inactive
C=CCC[C@@H](Cc1ccc(F)cc1)C(=O)OC[C@@H](Cc1c[nH]c2ccccc12)NC(=O)[C@@H](CC=C)CC(=O)NCCO	none
N#CC1(NC(=O)CSc2nc3ccc([N+](=O)[O-])cc3s2)CCCCC1	none
COC(=O)[C@]12C[C@H](CC(=O)NCc3cccc(C(F)(F)F)c3)C(=O)N(Cc3cccc4ccccc34)C1=C[C@H](C(C)(C)C)O[C@@H]2C	none (no result: ARFGAP1 inh, ASAP1 GAP inh)
C=CCN1[C@H](CC(C)C)COc2cccc(N3CCSCC3)c2S1(=O)=O	none (no result: ARFGAP1 inh, ASAP1 GAP inh)
CC(C)(C)NC(=O)CCCCCCCC(=O)NC(C)(C)C	PLCg1 inh 13.2, PLCb3 inh 11.4 | PLCgamma1 ctr inactive | PLCb3 confirm inactive
CN1[C@@H](Cc2ccccc2)COc2cccc(N3CCSCC3)c2S1(=O)=O	none (no result: ARFGAP1 inh, ASAP1 GAP inh)
